SDO1 yeast rescue: compounds rescuing growth of sdo1-depleted yeast, bone marrow failure model; AID 817; S. cerevisiae sdo1-depleted JHY4D growth rescue, OD600 30 h; stronger effect = higher value; pdr5 snq2 efflux-pump mutant strain; hit rate 0.21% among 140,000; z-score at 10 µM;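 active = z-score above 3 at both the 24 hr and the 30 hr optical density reads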;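 note: z-score against mean and SD of all compound wells on the same plate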
PTEN del growth: growth suppressors of cells with PTEN tumor suppressor deletion | viability, % at 10 µM | hit rate 1.2% among 140,000 | HCT116 PTEN-null viability, CellTiter-Glo, 60 h; stronger effect = lower value;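 active = viability at or below a set limit, 4 SD under the median of all tested compounds, cut at about 3.7% in these data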;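 note: PTEN knockout HCT116 line with beta catenin targeted HCT116 as companion control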
HCT116 bCat-KO: beta-catenin-lacking colon tumor cell growth suppression; viability, % at 10 µM; HCT116 beta-catenin knockout viability, CellTiter-Glo, 60 h; stronger effect = lower value; hit rate 1.5% among 140,000;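 active = viability at or under a set limit, the compound median less 4 SD, cut at about 6% in these data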;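 note: 0% = Hyamine 1622 control at 20 µM and 100% = untreated cell control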
Yeast lifespan up: extends the lifespan of yeast; inhibition of the nicotinamide effect, % at 10 µM; S. cerevisiae growth with nicotinamide, OD615; deaD strain in restrictive glucose medium; hit rate 0.68% among 130,000; AID 775;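 active = inhibition above a set limit, placed 3 SD over the median of all compounds, cut at about 26% in these data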;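 note: 0% = nicotinamide-treated wells and 100% = cells grown without nicotinamide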
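System: Modified budding yeast, DeaD strain | Buffer or medium: Restrictive glucose medium | Also added: 1.5 mM nicotinamide | Doses: 10 µM single point, 0.25% DMSO | Schedule: 48 h compound exposure at 30 °C, humidified | Detection: Absorbance at 615 nm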
Yeast growth inh: chemicals that inhibit yeast BB579 growth in restrictive medium (lifespan-shortening candidates); hit rate 0.51% among 140,000; AID 804; S. cerevisiae BB579 growth, OD615, 48 h; inhibition, % at 10 µM;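 active = inhibition above a set limit, 3 SD over the mean compound inhibition, cut at about 44% in these data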
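System: DeaD yeast strain BB579; buffer or medium: CSMM-D dextrose restrictive medium; technique: OD at 615 nm; schedule: 4 h cell preincubation, 48 h compound exposure, 30 °C humidified; doses: single 10 µM dose; controls: amphotericin B 10 µg/mL, positive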
* hit, by the source's call; / = no result shown. The list is not random: actives were taken first. Their share in the collection is about 2.8%.

SMILES | SDO1 yeast rescue | PTEN del growth | HCT116 bCat-KO | Yeast lifespan up | Yeast growth inh
CC(C)CCCCCCNC(=S)Nc1ccc(S(=O)(=O)N2CCOCC2)cc1 | -0.7 | 14 | 32 | -1 | -17
Cc1ccc(C(=O)C(C(=O)/C=C/c2ccccc2)=C2SCCCS2)cc1 | -1.4 | 3.5* | 2.9* | / | -40
C=C(C)COc1ccc(-c2[nH]ncc2Oc2ccccc2OCC)c(O)c1 | -1.8 | 50 | 56 | -15 | -5
COc1ccc(OC)c(/C=N/NC(=O)Cc2nc3ccccc3[nH]2)c1 | -0.14 | 91 | 95 | 13 | -23
CCn1c2ccc(C)cc2c2nc3cc(C(=O)O)ccc3nc21 | -0.37 | 47 | 59 | -15 | 96*
C=CCn1c(COc2ccc(Cl)cc2)nnc1SCC(=O)N1CC(=O)Nc2ccccc21 | -0.13 | 75 | 85 | -11 | -41
CCN(CC)CCCNC(=O)c1cc2c(-c3ccc(Cl)cc3)nn(C)c2s1 | -0.64 | 1.6* | 0.8* | -10 | 24
COc1ccc(N2C3=C(CC4=C2CC(C)(C)CC4=O)C(=O)CC(C)(C)C3)cc1 | -0.75 | 1.1* | 1.1* | -21 | 3
Cc1cccc(Cn2nnc3c2C(=O)c2ccccc2C3=O)c1 | -2.2 | 3.0* | 4.5* | / | 10
CN(CC(CC(=O)Nc1nncs1)c1ccccc1)S(=O)(=O)c1ccc(Br)cc1 (stereo not drawn) | 0.14 | 47 | 38 | -10 | -10
CCc1cc(=O)oc2cc3occ(-c4ccc(OC)c(F)c4)c3cc12 | -0.01 | 2.7* | 4.2* | -8 | -20
CCOC(=O)Cc1c(Sc2ccccc2)c2cc(C)ccc2n1C | -0.4 | 86 | 89 | 2 | 0
COc1ccc(-c2csc(NC(=O)CSc3nc(SC)ns3)n2)cc1 | -0.81 | 74 | 72 | -6 | 3
COc1ccccc1NC(=O)C(=O)NNC(=O)c1ccco1 | 1.3 | 68 | 75 | 4 | -18
COc1ccc(C(=O)CC(c2ccccc2)S(=O)(=O)c2ccc(C)cc2)cc1 (stereo not drawn) | -0.65 | 41 | 47 | 5 | 12
O=C(ON=C1CCN(S(=O)(=O)c2ccccc2)CC1)c1ccccc1 | -0.89 | 106 | 109 | -20 | -40
CCn1cc([N+](=O)[O-])c(C(=O)Nc2ccc(Cn3nc(C)cc3C)cc2)n1 | 0.8 | 100 | 91 | -2 | -54
O=C1c2cccc3cccc(c23)C(=O)N1CCN1CCN(CC(O)COCc2ccc(Cl)cc2)CC1 (stereo not drawn) | -0.16 | 2.7* | 3.1* | 1 | -60
CC(=O)N1CCN(c2ccc(OC[C@H]3CO[C@](Cn4ccnc4)(c4ccc(Cl)cc4Cl)O3)cc2)CC1 | -2.1 | 47 | 44 | -7 | 93*
CCOC(=O)C1=NN(C(=O)Nc2ccc(OC)cc2)C2C(=O)N(c3cccc(C(F)(F)F)c3)C(=O)C12 (stereo not drawn) | 0.9 | 88 | 86 | -20 | 4
O=C(N/N=C/c1ccc(F)cc1)c1c(O)c2ccccc2[nH]c1=O | -1.7 | 11 | 13 | 57* | -8
CCN(CC(=O)Nc1cccc(OC)c1)c1ncnc2sc(C)c(C)c12 | -0.68 | 43 | 43 | 4 | -39
CN(C)CCN(C(=O)c1cc(Cl)sc1Cl)c1nc2ccc(F)cc2s1 | 0.48 | 91 | 94 | 1 | -34
O=C(N/N=C/c1cccc(F)c1)c1c(O)c2ccccc2[nH]c1=O | -1.4 | 32 | 55 | 52* | -34
CCOC(=O)c1c(C)n(-c2ccc(OC)cc2)c2c(C/C(C)=N/O)c(Br)c(OC)c(O)c12 | -0.07 | 98 | 103 | -10 | -11
SMILES | SDO1 yeast rescue | PTEN del growth | HCT116 bCat-KO | Yeast lifespan up | Yeast growth inh
Cc1ccc(NC(=S)Nc2ccc(Cl)c(Cl)c2)c(OC(F)F)c1 | -1.8 | 70 | 72 | -8 | 85*
CCOC(=O)c1cnc2c(N=Nc3cccc(Cl)c3)c(N)nn2c1N | -1.1 | 2.5* | 3.4* | -7 | -23
COc1ccc(-c2cc(C(=O)Nc3nc4c(C)cccc4s3)c3ccccc3n2)cc1OC | -1.1 | 62 | 72 | -12 | -50
CCc1nnc(NC(=O)C2CCCN2C(=O)NC2CCCCC2)s1 (stereo not drawn) | -0.58 | 97 | 102 | -4 | -42
O=[N+]([O-])c1ccc2c(c1)C(N1CCOCC1)/C(=C/COc1ccc(Cl)cc1Cl)O2 (stereo not drawn) | -1.4 | 97 | 97 | -15 | -50
CS/C(=N\S(=O)(=O)c1cccs1)Nc1ccc(Br)cc1F | -0.26 | 103 | 100 | 31* | -10
COc1ccc(NCc2nc3ccccc3n2CCOc2ccc(C)cc2)cc1 | -0.7 | 51 | 29 | 5 | 92*
CCOc1nc2ccccc2nc1C | -0.26 | 96 | 98 | -10 | 18
COc1ccc(Cn2cc3c(-c4ccc(F)cc4)nnc-3c3cc(OC)c(OC)cc32)cc1 | 0.01 | 2.1* | 1.8* | -5 | -10
Cc1cccc(/N=C/c2c(O)ccc3oc4c(c23)CCCC4)n1 | -0.61 | 87 | 84 | 31* | -15
CC(CCc1ccccc1)NC(=O)CSc1nnnn1C (stereo not drawn) | -0.77 | 87 | 93 | -31 | -27
Cc1cc(C)cc(N(CCC(=O)O)S(=O)(=O)c2ccc3ccccc3c2)c1 | -0.33 | 86 | 85 | 33* | -30
COc1cccc(-n2sc3c(c2=S)-c2cc(OC)ccc2NC3(C)C)c1 | -0.92 | 35 | 39 | -5 | -10
CC1(C)CC(=O)C2=C(C1)OC1=C(C(=O)CC(C)(C)C1)C2c1ccc(O)cc1O | -0.07 | 1.8* | 2.1* | 42* | 5
O=C1Nc2ncccc2OC1CCO (stereo not drawn) | 1.2 | 107 | 102 | -5 | -17
O=C(Nc1nc2ccccc2n1CCOc1ccc(Cl)cc1)c1ccco1 | -1.5 | 6 | 5.4* | -9 | 9
C=CCN(CC=C)c1nc2ccccc2nc1C(C#N)C(=O)OC(C)C (stereo not drawn) | -2.1 | 72 | 72 | 36* | -34
COCCCn1c(SCC(=O)Nc2nnc(C)s2)nnc1-c1ccoc1C | 0.55 | 92 | 98 | 60* | -7
CC(C)CNc1oc(-c2ccc(F)cc2)nc1C#N | -1.1 | 87 | 86 | -11 | -31
CC(Nc1ccc(Br)cn1)c1cc(Cl)ccc1O (stereo not drawn) | -2.3 | 92 | 94 | 3 | 60*
Cc1ccc(Nc2nc(N)nc(CSC(=S)N3CCOCC3)n2)c(C)c1 | 0.27 | 92 | 79 | -1 | -27
Oc1ccc(N=Nc2cccc(C(F)(F)F)c2)cc1C=Nc1ccc(N2CCOCC2)cc1 | -0.79 | 4 | 4.1* | -5 | 11

Compound activity from PubChem.
